Assay [1] deals with T1, 5-hydroxytryptamine receptor 1A (Rattus norvegicus, UniProt P19327).
T1 sequence (P19327 whole entry): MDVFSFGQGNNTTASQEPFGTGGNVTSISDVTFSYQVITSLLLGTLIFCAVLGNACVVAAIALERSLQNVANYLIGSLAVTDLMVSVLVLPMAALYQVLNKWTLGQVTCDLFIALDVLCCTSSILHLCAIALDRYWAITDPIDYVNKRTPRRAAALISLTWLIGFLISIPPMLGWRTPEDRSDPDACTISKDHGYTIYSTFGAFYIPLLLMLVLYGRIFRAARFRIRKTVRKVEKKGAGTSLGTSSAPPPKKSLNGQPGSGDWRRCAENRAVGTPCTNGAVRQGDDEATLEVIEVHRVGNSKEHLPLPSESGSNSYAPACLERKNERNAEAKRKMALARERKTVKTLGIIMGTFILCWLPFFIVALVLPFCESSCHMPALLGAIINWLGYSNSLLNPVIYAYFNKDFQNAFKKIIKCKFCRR
Kind of assay: Binding affinity towards 5-hydroxytryptamine 1A receptor in rat hippocampus using [3H]8-OH-DPAT as radio-ligand.

In assay [2] the target is 5-hydroxytryptamine receptor 1B (Rattus norvegicus, UniProt P28564). As to the kind of experiment: Binding affinity towards 5-hydroxytryptamine 1B receptor in rat frontal cortex using [125I]iodocyanopindolol as radio-ligand. In kind it is tissue-based.
Another assay is filed under the species Rattus norvegicus. Kind of assay: [3H]5-HT reuptake inhibition in Rat brain synaptosomes. It counts as functional.
The species named for a further assay is Oryctolagus cuniculus. As to the kind of experiment: Inhibition of the contractile responses elicited by sumatriptan in rabbit saphenous vein (RSV). In kind it is functional. The note with it: read-out: pA2 (converted). An outline of the steps: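 Isolated rabbit saphenous vein segments held in organ baths. Each segment received two sumatriptan concentration-response curves, the second after 60 min incubation with antagonist or control vehicle. Apparent pA2 was calculated from a single antagonist concentration in at least 3 preparations.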

The species entered for the next assay is Cavia porcellus. Kind of assay: Sumatriptan induced inhibition of potassium evoked [3H]5-HT release from guinea pig cortex slices. It counts as functional. The gist of the method:
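Cortex slices from male Dunkin-Hartley guinea pigs were loaded with [3H]5-HT for 30 min, then given potassium stimulation. Sumatriptan 3 µM alone (control), or with test compound at 30 nM, 300 nM or 3 µM, was superfused before and during S2. Basal-subtracted S2/S1 ratio is expressed as % of the sumatriptan-only ratio. Mean (±SEM) of 3-4 determinations.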

Chain of 5-hydroxytryptamine receptor 1B (P28564 whole entry): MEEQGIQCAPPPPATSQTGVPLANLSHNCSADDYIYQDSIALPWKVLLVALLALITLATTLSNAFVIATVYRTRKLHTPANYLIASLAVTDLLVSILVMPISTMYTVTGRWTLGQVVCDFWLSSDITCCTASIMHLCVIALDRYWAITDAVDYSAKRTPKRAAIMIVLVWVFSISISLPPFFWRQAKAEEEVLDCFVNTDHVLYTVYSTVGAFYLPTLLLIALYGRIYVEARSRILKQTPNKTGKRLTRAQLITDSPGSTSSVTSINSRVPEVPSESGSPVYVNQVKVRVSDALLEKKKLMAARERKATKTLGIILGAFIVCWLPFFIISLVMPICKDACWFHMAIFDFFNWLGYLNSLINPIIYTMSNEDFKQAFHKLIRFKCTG

What is called IC50 is the midpoint of a concentration-inhibition curve. Read a low IC50 as greater potency in that assay. Consider `COc1ccc(NC(=O)NCCc2c[nH]c3ccc(O)cc23)cc1N1CCN(C)CC1`, for which the IC50 in assay [1] was found to be 57 nM; in assay [2], 467 nM; in the assay listed under Rattus norvegicus, 314 nM.

As to `NC(=O)c1ccc2[nH]cc(C3CCNCC3)c2c1`, in the assay filed under Rattus norvegicus, the IC50 is greater than 100 nM.

In turn, `NCCN1CCC(c2c[nH]c3cc(F)ccc23)CC1` returned a 50% inhibitory concentration (IC50) in the assay listed under Rattus norvegicus of 11 nM.

The compound `Fc1ccc2[nH]cc(CCCCN3CCNCC3)c2c1` gave an IC50 in the assay filed under Rattus norvegicus of 0.15 nM.

For `COc1ccc(NC(=O)N2CCc3[nH]c4ccc(F)cc4c3C2)cc1N1CCN(C)CC1`, the IC50 in assay [1] is greater than 800 nM; in assay [2], 567 nM; in the assay listed under Rattus norvegicus, 469 nM.

As for `COc1ccc(NC(=O)N2CCN(CCCCc3c[nH]c4ccc(F)cc34)CC2)cc1N1CCN(C)CC1`, the values for the IC50 (in assay [1]; in assay [2]; in the assay listed under Rattus norvegicus) were 50 nM, 77 nM and 0.7 nM, respectively. Further, in the assay filed under Oryctolagus cuniculus, the Kb was 20 nM. This compound also registered a Release in the assay listed under Cavia porcellus of 120%.

Consider `COc1ccc(NC(=O)N2CCC(c3c[nH]c4ccccc34)CC2)cc1N1CCN(C)CC1`, for which the IC50 in assay [1] worked out at 400 nM; in assay [2], 50 nM; in the assay listed under Rattus norvegicus it was 200 nM. The Kb in the assay listed under Oryctolagus cuniculus was 20 nM. This compound displayed a Release in the assay filed under Cavia porcellus of 127%.

`CN1CCC2(CC1)COc1ccc(NC(=O)NCCN3CCC(c4c[nH]c5cc(F)ccc45)CC3)cc12`: the IC50 in assay [1] turned out to be 700 nM; in assay [2], 300 nM; in the assay listed under Rattus norvegicus it was 2.2 nM.

In the case of `Cc1nc(-c2ccc(-c3ccc(C(=O)Nc4ccc5c(c4)C4(CCN(C)CC4)CO5)cc3)c(C)c2)no1`, the IC50 was 2.1 nM in assay [2] and greater than 1000 nM in the assay listed under Rattus norvegicus. The compound also came in with a Release in the assay filed under Cavia porcellus of 134%.

As for `Fc1ccc2[nH]c3c(c2c1)CNCC3`, the IC50 in the assay listed under Rattus norvegicus was greater than 100 nM.

Regarding `COc1ccc(NC(=O)N2CCC(c3c[nH]c4cccc(F)c34)CC2)cc1N1CCN(C)CC1`, the IC50 came out at 300 nM in assay [1], 50 nM in assay [2] and 65 nM in the assay listed under Rattus norvegicus. The Kb in the assay listed under Oryctolagus cuniculus is 2 nM. The same compound yielded a Release in the assay filed under Cavia porcellus of 145%.

As to `COc1ccc(NC(=O)NCCN2CCC(c3c[nH]c4cc(F)ccc34)CC2)cc1N1CCN(C)CC1`, the IC50 in assay [1] is 160 nM; in assay [2], 223 nM; in the assay filed under Rattus norvegicus, 1.9 nM.

In the case of `c1ccc2c(C3CCNCC3)c[nH]c2c1`, inhibition in the assay filed under Rattus norvegicus was half-maximal at 60 nM (IC50).

For `COc1ccc(NC(=O)NCCc2c[nH]c3ccc(F)cc23)cc1N1CCN(C)CC1`, the IC50 was determined as 27 nM in assay [1], 63 nM in assay [2] and 387 nM in the assay filed under Rattus norvegicus. Further, the Kb in the assay listed under Oryctolagus cuniculus was 20 nM. The Release in the assay listed under Cavia porcellus is recorded as 134%.

As to `COc1ccc(NC(=O)N2CCC(c3c[nH]c4ccc(F)cc34)CC2)cc1N1CCN(C)CC1`, the IC50 in assay [1] was determined as 367 nM; in assay [2], 85 nM; in the assay listed under Rattus norvegicus it was 21 nM. The Kb in the assay listed under Oryctolagus cuniculus is 15.8 nM. Further, in the assay listed under Cavia porcellus, the Release amounted to 151%.

On to `COc1ccc(N)cc1N1CCN(C)CC1`, for which the IC50 in the assay listed under Rattus norvegicus was greater than 1000 nM.

Consider `COc1ccc(NC(=O)N2CCC(c3c[nH]c4ccc(C(N)=O)cc34)CC2)cc1N1CCN(C)CC1`, for which the half-inhibitory concentration (IC50) in assay [1] is 17 nM; in assay [2] it was 113 nM; in the assay listed under Rattus norvegicus, 472 nM. For the same compound, the Kb in the assay filed under Oryctolagus cuniculus was 15.8 nM. Further, the Release in the assay listed under Cavia porcellus came out at 217%.

`CN1CCC2(CC1)COc1ccc(N)cc12` gave an IC50 in the assay filed under Rattus norvegicus greater than 1000 nM.

Regarding `NCCc1c[nH]c2ccc(F)cc12`, the IC50 in the assay filed under Rattus norvegicus was determined as 130 nM.

In the case of `Fc1ccc2[nH]cc(C3CCNCC3)c2c1`, in the assay filed under Rattus norvegicus, the IC50 worked out at 55 nM.

In turn, `Fc1ccc2[nH]cc(C3CCNC3)c2c1` (stereo not drawn) gave an IC50 in the assay listed under Rattus norvegicus of 45 nM.

As to `CN1CCC2(CC1)COc1ccc(NC(=O)N3CCC(c4c[nH]c5ccc(F)cc45)CC3)cc12`, the IC50 is greater than 200 nM in assay [1], 23 nM in assay [2] and 0.2 nM in the assay listed under Rattus norvegicus. Also, the Kb in the assay listed under Oryctolagus cuniculus is 50.1 nM. Besides, in the assay filed under Cavia porcellus, the Release is 125%.

`COc1ccc(N)cc1OCCN(C)C` gave an IC50 in the assay listed under Rattus norvegicus greater than 1000 nM.

`Fc1cccc2[nH]cc(C3CCNCC3)c12` displayed an IC50 in the assay listed under Rattus norvegicus of 60 nM.

As to `COc1ccc(NC(=O)N2CCC(c3c[nH]c4cc(F)ccc34)CC2)cc1N1CCN(C)CC1`, the values for the IC50 (in assay [1]; in assay [2]; in the assay filed under Rattus norvegicus) were 667 nM, 80 nM and 49 nM, respectively. In addition, the Kb in the assay listed under Oryctolagus cuniculus was 25.1 nM. The Release in the assay listed under Cavia porcellus was determined as 169%.

`COc1ccc(NC(=O)NCCN2CCC(c3c[nH]c4cc(F)ccc34)CC2)cc1OCCN(C)C`: the 50% inhibitory concentration (IC50) in assay [1] was found to be 233 nM; in assay [2] it was 133 nM; in the assay listed under Rattus norvegicus, 1.2 nM.

On to `COc1ccc(NC(=O)N2CCC(c3c[nH]c4ccc(F)cc34)C2)cc1N1CCN(C)CC1` (stereo not drawn), for which the IC50 in assay [1] was found to be 100 nM; in assay [2], 233 nM; in the assay filed under Rattus norvegicus, 106 nM.

Take `COc1ccc(NC(=O)N2CCC(CCc3c[nH]c4ccccc34)CC2)cc1N1CCN(C)CC1`: the values for the IC50 (in assay [1]; in assay [2]; in the assay filed under Rattus norvegicus) were greater than 300 nM, 120 nM and 10 nM, respectively. Moreover, the Kb in the assay filed under Oryctolagus cuniculus is 20 nM. This compound also registered a Release in the assay filed under Cavia porcellus of 121%.

Turning to `Fc1ccc2c(C3CCNCC3)c[nH]c2c1`, 20 nM corresponded to half-maximal inhibition in the assay listed under Rattus norvegicus (IC50).

`COc1ccc(NC(=O)N2CCC(c3c[nH]c4ccc(F)cc34)CC2)cc1OCCN(C)C`: the values for the IC50 (in assay [1]; in assay [2]; in the assay filed under Rattus norvegicus) were greater than 500 nM, 633 nM and 4 nM, respectively.

In the assay listed under Rattus norvegicus, `N#Cc1ccc2[nH]cc(C3CCNCC3)c2c1` returned a 50% inhibitory concentration (IC50) of 58 nM.

For the compound `COc1ccc(NC(=O)N2CCC(c3c[nH]c4ccc(C#N)cc34)CC2)cc1N1CCN(C)CC1`, the IC50 was determined as 233 nM in assay [1], 267 nM in assay [2] and 1.9 nM in the assay filed under Rattus norvegicus. The Kb in the assay filed under Oryctolagus cuniculus was 10 nM. The compound further displayed a Release in the assay listed under Cavia porcellus of 167%.

In the case of `COc1ccc(NC(=O)c2ccc(-c3ccc(-c4noc(C)n4)cc3C)cc2)cc1N1CCN(C)CC1` [GR-127935], the IC50 was 360 nM in assay [1] and 1000 nM in the assay filed under Rattus norvegicus. Further, the Kb in the assay listed under Oryctolagus cuniculus is 0.398 nM. The compound also registered a Release in the assay filed under Cavia porcellus of 114%.

`c1ccc2c(CCC3CCNCC3)c[nH]c2c1` [INDALPINE]: in the assay listed under Rattus norvegicus, half-maximal inhibition (IC50) was put at 1 nM.

The record behind these values is ChEMBL document CHEMBL1132979, “5-HT reuptake inhibitors with 5-HT(1B/1D) antagonistic activity: a new approach toward efficient antidepressants” (J Med Chem, 2000).
